The text below walks through data of the array DNA melting data of Ke et al. (doi:10.1101/2024.01.08.574731).

Data set [1] in a line: folding enthalpy; higher = less favourable; fluorescence melt of hairpins on a sequencing array, two-state fit. The conditions noted are these: sodium 0.088 M. An outline of the steps: (§1)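 With Cy3 and quencher oligos annealed, library hairpins on a sequenced MiSeq flow cell were imaged for Cy3 fluorescence in 50 mM Na-HEPES pH 8.0, 25 mM NaCl, in 2.5 °C steps up to 60 °C. Melting temperature and folding enthalpy were derived from bootstrapped two-state fits of signals normalised to pre-quench Cy3 and to control constructs. Four replicates were combined by inverse variance, with fitted temperatures raised by 9.35 °C to match UV melts.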

Data set [2] in a line: melting temperature; fluorescence melt of hairpins on a sequencing array, two-state fit, raised by 9.35 °C to match UV melts. The conditions noted are these: sodium 0.088 M. The method in brief: as §1

As for GAATCCCGAAAGGGTTC (((.(((....)))))), the folding enthalpy in data set [1] is -17.9 kcal/mol. In addition, the Tm in data set [2] was found to be 48.1 °C.

Turning to GAATCCGAAAGGATTTTC ((((((....)))..))), in data set [1], the folding enthalpy is -15.7 kcal/mol. Further, in data set [2], the Tm was found to be 48.9 °C.

Regarding GAATCCGGAAACGGACTC ((.((((....)))).)), the folding enthalpy in data set [1] is -17.9 kcal/mol. In data set [2], the Tm came out at 36.2 °C.

As to GAATCGGGAAACCGATCC (.(((((....))))).), the folding enthalpy in data set [1] was -15.6 kcal/mol. For the same sequence, the Tm in data set [2] was found to be 39 °C.

With GAATGAGAAATCATTC ((((((....)))))), the folding enthalpy in data set [1] is -26.8 kcal/mol. Also, the Tm in data set [2] was determined as 43 °C.

Consider GAATGAGGAAACTTATTC ((((.((....)).)))), for which, in data set [1], the folding enthalpy was -20.4 kcal/mol. Moreover, the Tm in data set [2] was 29.6 °C.

Take GAATGCCGAAAGGCGTTC (((.(((....))).))): the folding enthalpy in data set [1] is -27.7 kcal/mol. In addition, in data set [2], the Tm was determined as 61.6 °C.

GAATGCGAAAGCAAATTC ((((((....)))..))): the folding enthalpy in data set [1] was -18.9 kcal/mol. The Tm in data set [2] worked out at 33.6 °C.

As for GAATGCGAAAGCACATTC ((((((....)))..))), the folding enthalpy in data set [1] is -13.2 kcal/mol. Further, the Tm in data set [2] is 31.3 °C.

On to GAATGCGAAAGCACCTTC ((((((....)))..))), for which the folding enthalpy in data set [1] is -11.2 kcal/mol. Moreover, the Tm in data set [2] came to 33.2 °C.

On to GAATGCGAAAGCAGATTC ((((((....)))..))), for which the folding enthalpy in data set [1] is -15.6 kcal/mol. Also, the Tm in data set [2] came out at 43.2 °C.

On to GAATGCGGAAACGCATCC (.(((((....))))).), for which, in data set [1], the folding enthalpy was -11.6 kcal/mol. Besides, the Tm in data set [2] stood at 42.5 °C.

GAATGCGGAAACGCGTTC (((.(((....))).))): in data set [1], the folding enthalpy was -37.5 kcal/mol. Also, the Tm in data set [2] worked out at 54.2 °C.

With GAATGGAAACATTC (((((....))))), in data set [1], the folding enthalpy was -24.9 kcal/mol. The Tm in data set [2] is 40.6 °C.

As to GAATGGCGAAAGCCGTTC (((.(((....))).))), the folding enthalpy in data set [1] was -22.4 kcal/mol. In addition, the Tm in data set [2] was 58.1 °C.

As for GAATGGCGAAAGCCTTTC (((.(((....))).))), the folding enthalpy in data set [1] was -21 kcal/mol. The Tm in data set [2] is 47.2 °C.

As to GAATGGGAAACCATTC ((((((....)))))), in data set [1], the folding enthalpy is -37.9 kcal/mol. In data set [2], the Tm was determined as 51.7 °C.

In the case of GAATGGGGAAACCTATTC ((((.((....)).)))), in data set [1], the folding enthalpy was -31.6 kcal/mol. Besides, the Tm in data set [2] was 37.9 °C.

As for GAATGGGGAAACCTGTTC (((..((....))..))), the folding enthalpy in data set [1] is -13.1 kcal/mol. Further, the Tm in data set [2] was determined as 29.9 °C.

For GAATTACGAAAGTACTTC (((.(((....))).))), the folding enthalpy in data set [1] is -20.1 kcal/mol. In data set [2], the Tm worked out at 32.5 °C.

Regarding GAATTACGAAAGTAGTTC (((.(((....))).))), the folding enthalpy in data set [1] was -31.5 kcal/mol. In addition, in data set [2], the Tm came out at 42.6 °C.

On to GAATTCGCGAAAGCGTTC (((..(((....)))))), for which the folding enthalpy in data set [1] was -6.23 kcal/mol. In addition, the Tm in data set [2] was 19.9 °C.

In the case of GAATTCGGAAACGAATCC (.(((((....))))).), the folding enthalpy in data set [1] was -16.6 kcal/mol. The Tm in data set [2] is 36.8 °C.

Consider GAATTCGGAAACGAATTC (((((((....))))))), for which the folding enthalpy in data set [1] was -35 kcal/mol. In addition, the Tm in data set [2] amounted to 58.6 °C.

For the sequence GAATTCGGAAACGGATTC ((((.((....)).)))), the folding enthalpy in data set [1] is -36.2 kcal/mol. Moreover, in data set [2], the Tm was 45.4 °C.

On to GAATTGGGAAACCAATCC (.(((((....))))).), for which the folding enthalpy in data set [1] is -14.6 kcal/mol. Moreover, the Tm in data set [2] turned out to be 29.8 °C.

Take GAATTGGGAAACCAGTTC (((.(((....))).))): the folding enthalpy in data set [1] is -30.1 kcal/mol. Also, in data set [2], the Tm was 39.4 °C.

For the sequence GACAAAGCGAAAGCTGTC (((..(((....)))))), the folding enthalpy in data set [1] is -19.7 kcal/mol. For the same sequence, the Tm in data set [2] came out at 50.6 °C.

With GACAACACGAAAGTGGTC (((..(((....)))))), in data set [1], the folding enthalpy was -16 kcal/mol. Besides, in data set [2], the Tm was found to be 39.8 °C.

GACAACGAAAGTTAAGTC ((((((....)))..))): the folding enthalpy in data set [1] was -14.7 kcal/mol. Also, the Tm in data set [2] came to 33.2 °C.

Regarding GACAACGAAAGTTGAGTC ((((((....)))..))), the folding enthalpy in data set [1] was -11.2 kcal/mol. Further, in data set [2], the Tm amounted to 34.8 °C.

In the case of GACAACGAAAGTTGGGTC ((((((....)))..))), the folding enthalpy in data set [1] is -15.7 kcal/mol. For the same sequence, the Tm in data set [2] stood at 49.8 °C.

Consider GACAAGACGAAAGTCGTC (((..(((....)))))), for which the folding enthalpy in data set [1] is -13.1 kcal/mol. In addition, the Tm in data set [2] amounted to 40.8 °C.

Consider GACAAGCGAAAGCTAGTC (((.(((....))).))), for which the folding enthalpy in data set [1] was -23 kcal/mol. Also, in data set [2], the Tm came out at 52 °C.

In the case of GACAAGGCGAAAGCCGTC (((..(((....)))))), the folding enthalpy in data set [1] is -8.66 kcal/mol. For the same sequence, in data set [2], the Tm turned out to be 40.9 °C.

Turning to GACAAGGGAAACCTTGCC (.(((((....))))).), the folding enthalpy in data set [1] is -14.8 kcal/mol. Besides, in data set [2], the Tm worked out at 42 °C.

In the case of GACAATGAAAATTGTC ((((((....)))))), the folding enthalpy in data set [1] was -31.3 kcal/mol. The Tm in data set [2] turned out to be 51.6 °C.
